From ChEMBL document CHEMBL1138502, “Discovery and biological evaluation of novel cyanoguanidine P2X(7) antagonists with analgesic activity in a rat model of neuropathic pain” (J Med Chem, 2009)

Assays:
P2X purinoceptor 7 [1] = target: T1, P2X purinoceptor 7 (Homo sapiens, UniProt Q99572); test: Antagonist activity at human cloned P2X7 receptor expressed in HEK293 cells assessed as inhibition of calcium flux by FLIPR assay; assay type: functional, cell-based
T1 sequence (Q99572 whole entry): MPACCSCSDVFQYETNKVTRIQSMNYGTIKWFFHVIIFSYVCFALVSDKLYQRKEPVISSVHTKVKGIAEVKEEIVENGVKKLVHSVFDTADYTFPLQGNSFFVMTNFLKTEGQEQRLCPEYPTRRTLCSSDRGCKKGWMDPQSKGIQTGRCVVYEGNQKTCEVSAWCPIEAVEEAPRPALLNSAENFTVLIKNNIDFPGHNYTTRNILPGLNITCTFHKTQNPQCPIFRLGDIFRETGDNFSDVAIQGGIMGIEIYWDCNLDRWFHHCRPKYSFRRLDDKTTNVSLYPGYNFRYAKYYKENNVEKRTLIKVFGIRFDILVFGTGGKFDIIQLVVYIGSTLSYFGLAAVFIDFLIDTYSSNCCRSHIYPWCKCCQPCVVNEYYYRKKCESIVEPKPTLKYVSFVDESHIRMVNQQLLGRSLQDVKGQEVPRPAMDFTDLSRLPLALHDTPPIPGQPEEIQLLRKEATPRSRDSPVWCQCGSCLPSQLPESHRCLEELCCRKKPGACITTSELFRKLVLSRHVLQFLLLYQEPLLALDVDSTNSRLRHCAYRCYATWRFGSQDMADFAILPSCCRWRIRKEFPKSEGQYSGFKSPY
Outline: (§1)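 Calcium influx read on a fluorometric imaging plate reader with Fluo-4 as the calcium-sensing dye. The P2X7 agonist was benzoylbenzoic ATP (BzATP). pIC50 values are the mean of two experiments unless otherwise indicated; some values are the mean of more than two experiments, with standard deviation shown.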

P2X purinoceptor 7 [2] = target: T2, P2X purinoceptor 7 (Rattus norvegicus, UniProt Q64663); test: Antagonist activity at rat cloned P2X7 receptor expressed in HEK293 cells assessed as inhibition of calcium flux by FLIPR assay; assay type: functional, cell-based; outline: as §1
T2 sequence (Q64663 whole entry): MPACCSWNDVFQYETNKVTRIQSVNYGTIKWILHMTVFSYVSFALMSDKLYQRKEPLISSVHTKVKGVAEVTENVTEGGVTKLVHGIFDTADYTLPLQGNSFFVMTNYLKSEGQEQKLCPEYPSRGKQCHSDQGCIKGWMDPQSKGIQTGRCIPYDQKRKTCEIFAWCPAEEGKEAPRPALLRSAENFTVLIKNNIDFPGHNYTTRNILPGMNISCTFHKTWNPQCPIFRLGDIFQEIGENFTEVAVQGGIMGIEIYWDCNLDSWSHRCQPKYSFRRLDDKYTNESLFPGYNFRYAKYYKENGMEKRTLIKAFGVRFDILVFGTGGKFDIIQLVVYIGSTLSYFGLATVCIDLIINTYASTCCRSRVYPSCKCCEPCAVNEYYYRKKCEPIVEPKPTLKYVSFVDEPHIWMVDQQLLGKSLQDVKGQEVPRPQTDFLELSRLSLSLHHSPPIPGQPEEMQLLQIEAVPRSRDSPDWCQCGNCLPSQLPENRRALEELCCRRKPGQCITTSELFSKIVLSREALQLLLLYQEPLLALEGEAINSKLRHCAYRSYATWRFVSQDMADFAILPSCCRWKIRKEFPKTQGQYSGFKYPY

Row | Structure (SMILES) | IC50 (P2X purinoceptor 7 [1]) | IC50 (P2X purinoceptor 7 [2])
1 | COc1ccc(C(=O)NC(N=C(NC#N)Nc2ccccc2C)C(C)(C)C)cc1 (configuration not stated) | 7940 nM | 2510 nM
2 | COc1ccc(CC(=O)NC(N/C(=N/C#N)Nc2ccc(F)cc2F)C(C)(C)C)cc1OC (configuration not stated) | 251 nM | 10 nM
3 | COc1ccc(CC(=O)NC(NC(=NC#N)Nc2cccnc2OC)C(C)(C)C)cc1OC (configuration not stated) | 100 nM | 39.8 nM
4 | COc1cc(OC)cc(C(=O)NC(N=C(NC#N)Nc2ccccc2C)C(C)(C)C)c1 (configuration not stated) | 2510 nM | 794 nM
5 | COc1ccc(CC(=O)NC(NC(=NC#N)Nc2ccccc2C)C(C)(C)C)cc1OC (stereo in doubt; (-)-13) | 5010 nM | 501 nM
6 | COc1ccc(CC(=O)NC(NC(=NC#N)Nc2c(F)cc(F)cc2F)C(C)(C)C)cc1OC (configuration not stated) | 100 nM | 31.6 nM
7 | COc1ccc(CC(=O)NC(NC(=S)Nc2ccccc2C)C(Cl)(Cl)Cl)cc1OC (configuration not stated) | 100 nM | 50.1 nM
8 | COc1ccc(CC(=O)NC(N=C(NC#N)Nc2cc(F)cc(F)c2)C(C)(C)C)cc1OC (configuration not stated) | 398 nM | 316 nM
9 | COc1ccc(CCC(=O)NC(N=C(NC#N)Nc2ccccc2C)C(C)(C)C)cc1OC (configuration not stated) | 200 nM | 316 nM
10 | COc1cc(OC)cc(C(=O)NC(N/C(=N/C#N)Nc2cccnc2C)C(C)(Cl)Cl)c1 (configuration not stated) | 200 nM | 1000 nM
11 | COc1cc(CC(=O)NC(N/C(=N/C#N)Nc2ccccc2C)C(C)(C)C)cc(OC)c1 (configuration not stated) | 251 nM | 63.1 nM
12 | CC(C)(C)C(NC(=O)CCCc1cccnc1)N/C(=N/C#N)Nc1cccc2ncccc12 (configuration not stated) | 100 nM | 39.8 nM
13 | COc1ccc(CC(=O)NC(N/C(=N/C#N)Nc2cccnc2C)C(C)(C)C)cc1OC (configuration not stated) | 251 nM | 158 nM
14 | COc1ccc(C(=O)NC(N=C(NC#N)Nc2ccccc2C)C(C)(C)C)cc1OC (configuration not stated) | 5010 nM | 631 nM
15 | Cc1ccccc1N/C(=N\C#N)NC(NC(=O)Cc1ccccc1)C(C)(C)C (configuration not stated) | 31600 nM | 316 nM
16 | COc1ccc(CC(=O)NC(N=C(NC#N)Nc2cccc(F)c2)C(C)(C)C)cc1OC (configuration not stated) | 3160 nM | 79.4 nM
17 | COc1ccc(CC(=O)NC(N=C(NC#N)Nc2ccccc2F)C(C)(C)C)cc1OC (configuration not stated) | 200 nM | 12.6 nM

Row | Structure (SMILES) | IC50 (P2X purinoceptor 7 [1]) | IC50 (P2X purinoceptor 7 [2])
18 | O=C(CC12CC3CC(CC(C3)C1)C2)Nc1ccc2[nH]ncc2c1 | 158 nM | 501 nM
19 | COc1ccc(CC(=O)NC(N/C(=N/C#N)Nc2cccc3cnccc23)C(C)(C)C)cc1OC (configuration not stated) | 251 nM | 31.6 nM
20 | COc1ccc(CC(=O)NC(N/C(=N/C#N)Nc2cccc3cccnc23)C(C)(C)C)cc1OC (configuration not stated) | 1580 nM | 158 nM
21 | COc1ccc(CCC(=O)NC(N/C(=N/C#N)Nc2ccccc2C)C(C)(C)C)cc1 (configuration not stated) | 398 nM | 251 nM
22 | COc1ccc(CC(=O)NC(N=C(NC#N)Nc2ccc(F)cc2)C(C)(C)C)cc1OC (configuration not stated) | 316 nM | 20 nM
23 | CCCCCC(=O)NC(N=C(NC#N)Nc1ccccc1C)C(C)(C)C (configuration not stated) | 794 nM | 31.6 nM
24 | COc1ccc(CC(=O)NC(N=C(NC#N)Nc2ccc(C)cc2)C(C)(C)C)cc1OC (configuration not stated) | 2000 nM | 20 nM
25 | COc1ccccc1NC(=NC(NC(=O)Cc1ccc(OC)c(OC)c1)C(C)(C)C)NC#N (configuration not stated) | 158 nM | 25.1 nM
26 | COc1ccc(CC(=O)NC(N=C(NC#N)Nc2cccc(C)c2)C(C)(C)C)cc1OC (configuration not stated) | 1000 nM | 39.8 nM
27 | COc1ccc(CCCC(=O)NC(NC(=NC#N)Nc2ccccc2C)C(C)(C)C)cc1 (configuration not stated) | 79.4 nM | 31.6 nM
28 | COc1ccc(CC(=O)NC(N/C(=N/C#N)Nc2cccnc2Cl)C(C)(C)C)cc1OC (configuration not stated) | 79.4 nM | 39.8 nM
29 | COc1ccc(CC(=O)NC(N/C(=N/C#N)Nc2c(F)cccc2F)C(C)(C)C)cc1OC (configuration not stated) | 200 nM | 31.6 nM
30 | COc1ccc(CC(=O)NC(N=C(NC#N)NCc2ccccc2Cl)C(C)(C)C)cc1OC (configuration not stated) | 631 nM | 200 nM
31 | COc1ccc(CC(=O)NC(N/C(=N/C#N)Nc2cccc(F)c2F)C(C)(C)C)cc1OC (configuration not stated) | 316 nM | 100 nM
32 | COc1ccc(CC(=O)NC(N=C(NC#N)Nc2ccc(F)c(F)c2)C(C)(C)C)cc1OC (configuration not stated) | 794 nM | 50.1 nM
33 | COc1ccc(CC(=O)NC(N/C(=N/C#N)Nc2cc(F)ccc2F)C(C)(C)C)cc1OC (configuration not stated) | 100 nM | 20 nM

More lines, in order of falling IC50 (P2X purinoceptor 7 [1]), values ahead:

Row | IC50 (P2X purinoceptor 7 [1]) | IC50 (P2X purinoceptor 7 [2]) | Structure (SMILES)
34 | 79.4 nM | 20 nM | COc1ccc(CC(=O)NC(N=C(NC#N)Nc2cc(Cl)ccc2F)C(C)(C)C)cc1OC (configuration not stated)
35 | 79.4 nM | 25.1 nM | Cc1ccccc1NC(=NC(NC(=O)CCCc1ccccc1)C(C)(C)C)NC#N (configuration not stated)
36 | 63.1 nM | 50.1 nM | Cc1ncccc1NC(=NC#N)NC(NC(=O)CCCCc1ccccc1)C(C)(C)C (configuration not stated)
37 | 63.1 nM | 12.6 nM | COc1ccc(CC(=O)NC(NC(=NC#N)Nc2ccccc2C)C(C)(C)C)cc1OC (single isomer, unassigned; (+))
38 | 63.1 nM | 50.1 nM | COc1ncccc1NC(=NC#N)NC(NC(=O)c1ccc(Cl)cc1)C(C)(Cl)Cl (configuration not stated)
39 | 63.1 nM | 3.16 nM | COc1ccc(CC(=O)NC(N=C(NC#N)Nc2cc(C)ccc2C)C(C)(C)C)cc1OC (configuration not stated)
40 | 63.1 nM | 200 nM | Cc1ccc(CC(=O)NC(NC(=NC#N)Nc2cccnc2C)C(C)(C)C)cc1F (configuration not stated)
41 | 63.1 nM | 20 nM | Cc1ccccc1N/C(=N\C#N)NC(NC(=O)Cc1ccc(Cl)cc1)C(C)(C)C (configuration not stated)
42 | 63.1 nM | 7.94 nM | COc1ccc(CC(=O)NC(NC(=NC#N)Nc2ccccc2Cl)C(C)(C)C)cc1OC (configuration not stated)
43 | 63.1 nM | 31.6 nM | COc1ccc(CC(=O)NC(N/C(=N/C#N)Nc2ccccc2C)C(C)(C)C)cc1 (configuration not stated)
44 | 63.1 nM | 126 nM | CC(Cl)(Cl)C(NC(=O)c1ccc(Cl)cc1)NC(=NC#N)Nc1cccnc1Cl (configuration not stated)
45 | 50.1 nM | 20 nM | COc1cc(OC)cc(C(=O)NC(NC(=NC#N)Nc2cccnc2OC)C(C)(Cl)Cl)c1 (configuration not stated)
46 | 50.1 nM | 100 nM | COc1ccc(CCCC(=O)NC(N/C(=N/C#N)Nc2cccnc2C)C(C)(C)C)cc1 (configuration not stated)
47 | 50.1 nM | 39.8 nM | Cc1ccccc1N/C(=N\C#N)NC(NC(=O)Cc1ccc2c(c1)OCO2)C(C)(C)C (configuration not stated)
48 | 50.1 nM | 10 nM | COc1ccc(NC(=NC#N)NC(NC(=O)c2ccc(Cl)cc2)C(C)(Cl)Cl)c(OC)n1 (configuration not stated)
49 | 39.8 nM | 6.31 nM | CC(C)(C)C(NC(=O)Cc1ccc(C#N)cc1)N/C(=N/C#N)Nc1cccc2ncccc12 (configuration not stated)
50 | 31.6 nM | 12.6 nM | COc1ccc(N/C(=N\C#N)NC(NC(=O)Cc2ccc(OC)c(OC)c2)C(C)(C)C)c(OC)n1 (configuration not stated)
51 | 31.6 nM | 31.6 nM | CC(C)(C)C(NC(=O)Cc1cccc2ccccc12)NC(=NC#N)Nc1cccc2ncccc12 (configuration not stated)
52 | 31.6 nM | 7.94 nM | CSc1ccc(CC(=O)NC(N=C(NC#N)Nc2ccccc2C)C(C)(C)C)cc1 (configuration not stated)
53 | 31.6 nM | 7.94 nM | COc1ccc(CC(=O)NC(NC(=NC#N)Nc2cccnc2OC)C(C)(Cl)Cl)cc1OC (configuration not stated)
54 | 20 nM | 31.6 nM | CSc1ccc(CC(=O)NC(N=C(NC#N)Nc2cccnc2C)C(C)(C)C)cc1 (configuration not stated)
55 | 10 nM | 10 nM | CC(C)(C)C(N=C(NC#N)Nc1cccc2ncccc12)NC(=O)Cc1ccc2c(c1)OCCO2 (configuration not stated)
56 | 10 nM | 7.94 nM | CSc1ccc(CC(=O)NC(N=C(NC#N)Nc2cccc3ncccc23)C(C)(C)C)cc1 (configuration not stated)
